According to ChEMBL document CHEMBL1145538, “In vitro inhibition of Streptococcus mutans biofilm formation on hydroxyapatite by subinhibitory concentrations of anthraquinones” (2007):
Values after ≈ are worked out from the molar mass of the structure shown. Active and inactive are the calls of the source. No cut-off for these calls is given here.

Key:
Streptococcus mutans [1] = assay: Activity against planktonic Streptococcus mutans LMG 14558; assay type: functional
Summary of the method: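 S. mutans LMG 14558T, routinely grown in BHI broth at 37°C, was tested against planktonic cells by broth microdilution in 96-well microtiter plates to give the MIC in μg/ml. The modified microdilution was also run with and without 1.5 mM glutathione, 0.025% (wt/vol) cysteine or 10 mM mannitol as ROS scavengers, including in chemically defined M1 medium.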

Streptococcus mutans [2] = assay: Effect on Streptococcus mutans LMG 14558 assessed as inhibition of biofilm formation in modified Robbin's device at 50 ug/ml relative to BHIS control; assay type: functional
Summary of the method: (§1)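 S. mutans LMG 14558T grown at 37°C as biofilms on hydroxyapatite disks in modified Robbins' devices, in BHI plus 1% sucrose (BHIS) containing compound at the stated concentration. Biomass per disk is estimated by SYTO9 fluorescent staining and given as % of BHIS-only controls (avg ± SD). Significance by one-tailed independent-sample t test; P > 0.01 is not significant.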

Streptococcus mutans [3] = assay: Effect on Streptococcus mutans LMG 14558 assessed as inhibition of biofilm formation in modified Robbin's device at 5 ug/ml relative to BHIS control; assay type: functional; summary of the method: as §1
Streptococcus mutans [4] = assay: Effect on Streptococcus mutans LMG 14558 assessed as inhibition of biofilm formation in modified Robbin's device at 0.1 ug/ml relative to BHIS control relative to BHIS control; assay type: functional; summary of the method: as §1
Streptococcus mutans [5] = assay: Effect on Streptococcus mutans LMG 14558 assessed as inhibition of biofilm formation in modified Robbin's device at 1200 ug/ml relative to BHIS control; assay type: functional; summary of the method: as §1
Streptococcus mutans [6] = assay: Decrease in membrane fluidity of Streptococcus mutans LMG 14558 using pyrene in BHI medium at 5 ug/ml relative to BHI control; assay type: functional; design: scale not given: the % may be the effect or the level left
Summary of the method: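 Relative membrane fluidity (lateral diffusion) of S. mutans LMG 14558T grown in BHI with or without 5 μg/ml compound, read as pyrene intermolecular excimer-to-monomer fluorescence intensity ratio at constant temperature. Relative fluidity F = (Ie/Im treated)/(Ie/Im untreated) × Fr, with untreated BHI-grown cells set to Fr = 1.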

Streptococcus mutans [7] = assay: Susceptibility of Streptococcus mutans LMG 14558 in BHIS medium assessed as increase in biofilm formation at 5 ug/ml in presence of 0.025% cysteine; assay type: functional, organism-based
Streptococcus mutans [8] = assay: Effect on Streptococcus mutans LMG 14558 assessed as inhibition of biofilm formation in modified Robbin's device at 2 ug/ml relative to BHIS control; assay type: functional; summary of the method: as §1
Streptococcus mutans [9] = assay: Effect on Streptococcus mutans LMG 14558 assessed as inhibition of biofilm formation in modified Robbin's device at 1 ug/ml relative to BHIS control; assay type: functional; summary of the method: as §1
Streptococcus mutans [10] = assay: Effect on Streptococcus mutans LMG 14558 assessed as inhibition of biofilm formation in modified Robbin's device at 0.5 ug/ml relative to BHIS control; assay type: functional; summary of the method: as §1
Streptococcus mutans [11] = assay: Effect on Streptococcus mutans LMG 14558 assessed as inhibition of biofilm formation in modified Robbin's device at 1333 ug/ml relative to BHIS control; assay type: functional; summary of the method: as §1

Structure (SMILES)	MIC (Streptococcus mutans [1])	inhibition at 5 µg/mL (Streptococcus mutans [3])	other results
O=C1c2cccc(O)c2C(=O)c2c(O)cc(CO)cc21 [ALOE-EMODIN]	> 250 µg/mL	–	inhibition at 50 µg/mL (Streptococcus mutans [2]): 99.2%
O=C1c2ccc(O)cc2C(=O)c2ccc(O)cc21 [ANTHRAFLAVICACID]	250 µg/mL (≈ 1040 µM)	98.2%	–
Cc1c(C(=O)O)c(O)cc2c1C(=O)c1c(O)c([C@@H]3O[C@H](CO)[C@@H](O)[C@H](O)[C@H]3O)c(O)c(O)c1C2=O [CARMINIC ACID]	> 250 µg/mL	66.5%	–
N=C(NCCCCCCNC(=N)NC(=N)Nc1ccc(Cl)cc1)NC(=N)Nc1ccc(Cl)cc1 [CHLORHEXIDINE]	2 µg/mL (≈ 3.96 µM)	–	inhibition at 0.1 µg/mL (Streptococcus mutans [4]): 104%; inhibition at 1200 µg/mL (Streptococcus mutans [5]): 34.5%
Cc1cc(O)c2c(c1)C(=O)c1cccc(O)c1C2=O [CHRYSOPHANOL]	250 µg/mL (≈ 983 µM)	75%	–
O=C1c2cccc(O)c2C(=O)c2c(O)cccc21 [DANTHRON]	250 µg/mL (≈ 1040 µM)	91.3%	–
Cc1cc(O)c2c(c1)C(=O)c1cc(O)cc(O)c1C2=O [EMODIN]	> 250 µg/mL	10.9%	Activity (Streptococcus mutans [6]): 21.2%; Activity (Streptococcus mutans [7]): inactive; inhibition at 2 µg/mL (Streptococcus mutans [8]): 52.1%; inhibition at 1 µg/mL (Streptococcus mutans [9]): 79%; inhibition at 0.5 µg/mL (Streptococcus mutans [10]): 85.7%; inhibition at 0.1 µg/mL (Streptococcus mutans [4]): 101%
Cc1cc(O)c2c(=O)c3c(O)cc(O)c4c5c(O)cc(O)c6c(=O)c7c(O)cc(C)c8c1c2c(c34)c(c78)c65 [HYPERICIN]	250 µg/mL (≈ 496 µM)	47.8%	Activity (Streptococcus mutans [6]): 35.6%
COc1cc(O)c2c(c1)C(=O)c1cc(C)cc(O)c1C2=O [PHYSCION]	> 250 µg/mL	120%	–
O=C1c2ccccc2C(=O)c2c(O)ccc(O)c21 [QUINIZARIN]	250 µg/mL (≈ 1040 µM)	80%	–
O=C(O)c1cc(O)c2c(c1)C(=O)c1cccc(O)c1C2=O [RHEIN]	10 µg/mL (≈ 35.2 µM)	75.2%	–
O=C(O)c1cc(O)c2c(c1)C(C1c3cccc(O)c3C(=O)c3c(O)cc(C(=O)O)cc31)c1cccc(O)c1C2=O (stereo not given) [SENNIDIN A]	> 250 µg/mL	83.7%	–
Oc1cc(Cl)ccc1Oc1ccc(Cl)cc1Cl [TRICLOSAN]	16 µg/mL (≈ 55.3 µM)	78.1%	inhibition at 1333 µg/mL (Streptococcus mutans [11]): 10.9%
